Measured values from ChEMBL document CHEMBL1938334, “Quinoline tricyclic derivatives. Design, synthesis and evaluation of the antiviral activity of three new classes of RNA-dependent RNA polymerase inhibitors” (Bioorg Med Chem, 2011).

Assays:
[1] = Antiviral activity against Bovine viral diarrhea virus 1-NADL infected in MDBK cells assessed as inhibition of virus-induced cytopathogenicity after 3 to 4 days by MTT assay; format: functional, cell-based; settings: Bovine viral diarrhea virus isolates and strains
Summary of the method: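 Host cells were seeded in 96-well plates at 3×10^4 cells/well (MDBK) or 5×10^4 cells/well (BHK-21) and grown to confluent monolayers overnight. They were infected at m.o.i. 0.01 in maintenance MEM with 0.5% inactivated FBS. Serial compound dilutions were added after 1 h. Viability was read by MTT after 3–4 days at 37 °C. EC50 was taken by linear regression against untreated controls. Mean of three determinations.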

[2] = system: Vesicular stomatitis Indiana virus; assay: Antiviral activity against clinical isolate Vesicular stomatitis Indiana virus infected in african green monkey Vero 76 cells assessed as reduction of virus-induced plaque formation after 2 days using crystal violet staining; format: functional, organism-based; settings: 48 h
[3] = system: HepG2; assay: Cytotoxicity against human HepG2 cells after 96 hrs by MTT assay; format: functional; settings: HepG2, 96 h
Summary of the method: (§1)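 Cells were seeded at 1×10^5 cells/mL: leukaemia/lymphoma lines in RPMI-1640, solid tumour and fibroblast lines in specific media, all with 10% FCS. Serial compound dilutions were applied for 96 h at 37 °C, 5% CO2, under conditions allowing controls at least three rounds of multiplication. Viability was read by MTT. CC50 by linear regression. Mean of three determinations.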

[4] = system: Poliovirus 1; assay: Antiviral activity against Human poliovirus 1 strain Sabin Chat infected in african green monkey Vero 76 cells assessed as virus-induced reduction of plaque formation after 2 days using crystal violet staining; format: functional, cell-based; settings: Enterovirus C, 48 h
[5] = Cytotoxicity against human GS4.1 cells; format: cell-based
Summary of the method: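 Huh-7 cells carrying HCV genotype 1b subgenomic replicon, grown in D-MEM/10% FBS with 0.5 mg/mL G418. Seeded at 7.5×10^3 cells/well with two-fold serial dilutions (top 75 μM), incubated 72 h at 37 °C. Viability by MTS-type Cell Titer 96 Aqueous One reagent; CC50 from % cytotoxicity versus concentration curves.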

[6] = Cytotoxicity against human CRL7065 cells after 96 hrs by MTT assay; format: cell-based, CRL-7065
Summary of the method: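 Foreskin fibroblasts seeded at 1×10^5 cells/mL in specific medium with 10% FCS and antibiotics; serial compound dilutions, 37 °C, 5% CO2, 96 h, under conditions allowing untreated controls at least three rounds of multiplication. MTT read-out; concentration reducing proliferation by 50% by linear regression versus untreated controls; three independent determinations.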

[7] = Antiviral activity against Vaccinia virus Lister Elstree infected in african green monkey Vero 76 cells assessed as reduction of virus-induced plaque formation after 3 days using crystal violet staining; format: functional, cell-based; settings: 72 h
[8] = Selectivity index, […] for human GS4.1 cells
Summary of the method: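 Both values come from GS4.1 replicon cells treated 72 h with two-fold serial dilutions (top 75 μM). EC50 was from NS4A ELISA with a four-parameter sigmoidal fit. CC50 was from a tetrazolium-based Aqueous One cell proliferation readout.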

[9] = system: MCF7; assay: Cytotoxicity against human MCF7 cells after 96 hrs by MTT assay; format: functional; settings: MCF7, 96 h; summary of the method: as §1

Question: What does the source list for `O=[N+]([O-])c1ccc(-c2nc3cc4cccnc4c(Cl)c3[nH]2)cc1`?
Answer: EC50 [1]: 1.2 µM; EC50 [2]: > 100 µM; CC50 [3]: 10.3 µM; EC50 [4]: > 100 µM; CC50 [5]: 12 µM; CC50 at 96 h [6]: > 100 µM; EC50 [7]: > 100 µM; Selectivity Index [8]: 4; CC50 [9]: > 100 µM
